Only some compounds are listed: those with a hit (about 3% of all), similar ones and a draw of the others.
HIF activator: HIF pathway transcriptional activators, primary screen, cell-based, U2OS HRE-luciferase, luminescence | U2OS HRE-luciferase reporter; normalized: DMSO 0%, desferrioxamine 100% | activation, % at 7.5 µM (by protocol) | hit rate 0.32% among 300,000 | AID 1910, 2009;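 active = mean activation of at least 10% of the iron chelator positive control signal, with at least half of replicates also reaching 10%; inconclusive = mean and replicate majority disagree about reaching 10%; inactive = mean and most replicates under 10%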
AI-2 QS mod: Vibrio harveyi AI-2 quorum sensing modulators, primary screen, JMH597 strain, luminescence/OD600 ratio. activity change, % at 7.5 µM. hit rate 0.4% among 300,000. Vibrio harveyi JMH597 AI-2 luminescence/OD600 ratio, 9 h; active compounds read low; strain lacks LuxN and CqsS sensors; 0 = neutral-control median; in the data active = activity change below about -75%, passing the limit was not always enough; inconclusive = no clear call, values can overlap the other calls;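 note: luminescence divided by OD600 gain over 9 h not by final OD600 alone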
T cruzi repl: inhibitors of intracellular T. cruzi growth, primary screen, luminescence, NIH3T3 host cells; AID 1885, 2009; T. cruzi beta-gal in NIH3T3, 90 h; hit rate 1.4% among 300,000; inhibition, % (no concentration beside the values);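 active = mean inhibition across valid replicates above about 55%, limit read from the data; inconclusive = mean below that limit but half or more replicates reach it; inactive = mean below it, under half of replicates reach it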;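 note: signal also drops with host cell toxicity which is not excluded here; 0% = plate median of DMSO wells and 100% = zero luminescence signal; higher percent means less beta-gal luminescence so fewer parasites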
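assay system = mouse NIH/3T3 fibroblasts infected with β-gal-expressing T. cruzi Tulahuen C4 | input = 5,000 NIH/3T3 host cells per well | buffer or medium = DMEM plus 2% FBS | timing = 3 h host attachment, then at least 90 h co-culture | measured by = GalScreen luminescence, 60 min | evaluation = luminescence reflecting intracellular parasite burden, expressed as percent inhibition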
V-ATPase pH: regulators of yeast V-ATPase proton pumping, primary screen, pHLuorin cytosolic pH fluorescence. S. cerevisiae. response, % at 10 µM. hit rate 0.37% among 350,000; in the data active = response mostly above about 7.3%, no sharp cut-off; inactive = mostly below about 5.4%; note: actives read high
Yeast superoxide: reduction of superoxide in aged yeast, primary screen, HTS; S. cerevisiae aged cells, superoxide DHE fluorescence; active compounds read low; superoxide response (% of plate mean), % at 10 µM; hit rate 0.18% among 330,000; AID 2690, 2010;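 active = superoxide response under a set limit, about three screen SD below normal, cut at about 65% in these data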;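 note: yeast aged for seven days with compound at 30 °C before DHE staining; 100% = average MFI of all compound-treated wells on the plate with controls excluded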
CendR NRP1 mod: modulators of CendR peptide binding to NRP-1, primary screen, biochemical, fluorescence polarization, uHTS; hit rate 0.85% among 360,000; inhibition, % at 25 µM; FAM-RPARPAR peptide binding to NRP-1; AID 602438, 2012;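 active = inhibition or corrected inhibition above about 18%, plus a signal ratio from 0.5 to 1.5, limit read from the data, passing the limit was not always enough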
Target sequence (O14786 whole entry, looked up): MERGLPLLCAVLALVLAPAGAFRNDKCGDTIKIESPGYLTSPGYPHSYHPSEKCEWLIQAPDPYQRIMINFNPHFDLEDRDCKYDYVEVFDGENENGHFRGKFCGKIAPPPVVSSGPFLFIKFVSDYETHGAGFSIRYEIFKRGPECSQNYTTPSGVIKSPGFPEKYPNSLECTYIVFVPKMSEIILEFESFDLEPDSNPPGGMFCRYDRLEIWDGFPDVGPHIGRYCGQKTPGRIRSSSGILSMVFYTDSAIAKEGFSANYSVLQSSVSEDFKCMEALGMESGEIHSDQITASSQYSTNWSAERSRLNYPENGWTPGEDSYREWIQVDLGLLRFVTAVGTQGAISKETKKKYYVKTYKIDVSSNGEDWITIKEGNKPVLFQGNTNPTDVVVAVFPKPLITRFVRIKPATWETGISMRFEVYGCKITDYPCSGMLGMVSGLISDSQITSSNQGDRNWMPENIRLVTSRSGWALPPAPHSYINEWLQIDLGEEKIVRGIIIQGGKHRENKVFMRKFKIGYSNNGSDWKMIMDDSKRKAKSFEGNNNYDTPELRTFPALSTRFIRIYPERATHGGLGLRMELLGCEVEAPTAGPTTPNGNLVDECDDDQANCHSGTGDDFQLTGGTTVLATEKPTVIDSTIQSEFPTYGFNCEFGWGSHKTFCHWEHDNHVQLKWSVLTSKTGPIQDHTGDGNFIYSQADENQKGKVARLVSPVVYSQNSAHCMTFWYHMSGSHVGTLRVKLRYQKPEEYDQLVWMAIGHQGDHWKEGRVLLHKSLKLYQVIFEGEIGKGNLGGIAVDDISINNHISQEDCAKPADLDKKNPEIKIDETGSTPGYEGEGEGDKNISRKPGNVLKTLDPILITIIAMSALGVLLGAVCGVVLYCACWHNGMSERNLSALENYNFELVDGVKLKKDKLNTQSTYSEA
The depositor's hits bear a star; i = inactive; ? = inconclusive; · = no result shown.

SMILES | HIF activator | AI-2 QS mod | T cruzi repl | V-ATPase pH | Yeast superoxide | CendR NRP1 mod
CC(=O)OCC1OC(OCc2cn(C[C@H]3CC[C@H](Cn4cc(COC5OC(COC(C)=O)C(OC(C)=O)C(OC(C)=O)C5OC(C)=O)nn4)O3)nn2)C(OC(C)=O)C(OC(C)=O)C1OC(C)=O (some centres undefined) | 0 | 13 | -12 | -3 | 106 | 19*
CC(C)(C)OC(=O)NCCCC[C@H](NC(=O)c1nc[nH]c1C(=O)NC(c1ccccc1)c1ccccc1)C(=O)OC(C)(C)C | -1 | 17 | 56* | 2 | · | -10
COc1cc2oc(=O)ccc2cc1[C@@H](O)[C@@H]1OC(C)(C)OC1(C)C | · | · | · | 0 | 100 | 27*
CCc1ccc(NC(=O)N(CCCN2CCOCC2)C(C)c2cc3cccc(OC)c3o2)cc1 (centres undefined) | 1 | 1 | -4 | 0 | 100 | 37*
CCCCN(C)CC(O)Cn1cc(/C=C/C(=O)c2ccc(OCC)cc2)c2ccccc21 (centres undefined) | 0 | 12 | 59* | · | 98 | ·
O=C(N/N=C/c1ccc(Br)s1)c1ccc([N+](=O)[O-])cc1 | 0 | 10 | 76* | -2 | 93 | 2
CCCc1cc(=O)oc2c3c(c4c(c12)OC(C)(C)C=C4)OC(C)C(C)C3O (centres undefined) | 0 | -2 | 55* | -2 | 114 | 11
COc1cccc(NC(=O)N2C3CCCC2CC(NC(=O)C(C)(C)C)C3)c1 (centres undefined) | 0 | 24 | -8 | -3 | 99 | 9
Cc1cc(C)cc(OCC(=O)OCC(=O)NC2CCCCCC2)c1 | · | · | · | 17* | 93 | 18
CCC(=O)N1CCCc2cc(S(=O)(=O)CCC(=O)Nc3ccccc3C)ccc21 | 0 | 8 | -8 | 1 | 107 | 28*
COc1ccc(/C=C/C(=O)OC2CCCCC2CN(C)C)cc1 (centres undefined) | 0 | -3 | 28 | 0 | 100 | -6
O=C(CC1C(=O)NCCN1Cc1cccc(F)c1)NC1CCCCCC1 (centres undefined) | 0 | 20 | 5 | 0 | 97 | 0
COc1ccc(-n2nc3c(N)n[nH]c3cc2=O)cc1 | 0 | 14 | -10 | 2 | 88 | 29*
Cc1ccc2c(c1)N(C)/C(=C/c1cccc[n+]1CCO)S2 | 1 | 6 | ? | 1 | 101 | 1
COc1ccccc1C(=O)C1CCCN(Cc2cn[nH]c2C2CCCCC2)C1 (centres undefined) | 0 | 2 | 62* | 4 | 85 | 5
CCOc1cccc(/C=N/Nc2ccc(S(=O)(=O)N(CC)CC)cn2)c1O | 9.8* | 16 | 8 | 6 | 93 | -7
Cc1noc(C)c1C(=O)N1CCN(Cc2ccc3c(c2)OCO3)CC1 | 0 | 8 | -6 | 0 | 81 | -7
O=[N+]([O-])c1ccc(NCCCO)c(S(=O)(=O)N2CCOCC2)c1 | 0 | -23 | -22 | 0 | 97 | -8
Nc1n[nH]c2cc(=O)n(-c3ccc(Cl)cc3)nc12 | 0 | -1 | -16 | -1 | 85 | 24
CCCc1nnc(NC(=O)CCCN2C(=O)c3ccccc3C2=O)s1 | 0 | -2 | -40 | 2 | 94 | 29*
CCN1CCN(c2cc(C)c3cc(NC(=O)Cc4ccccc4OC)ccc3n2)CC1 | 0 | -14 | 71* | -1 | 116 | 4
OC(COc1ccc2cc(Br)ccc2c1)CN1CCCC1 (centres undefined) | 1 | 12 | 70* | -2 | 94 | 6
c1ccc(Nc2cccc(Nc3ccccc3)c2)cc1 | -1 | -1 | 65* | 0 | 80 | -6
COc1ccc(-c2csc(NCc3ccco3)n2)cc1C | 0 | 12 | 2 | 2 | 104 | 23*
Cc1cc(S(=O)(=O)N2CCN(C(=O)c3ccco3)CC2)ccc1F | -3 | 27 | -3 | -2 | 109 | 7
SMILES | HIF activator | AI-2 QS mod | T cruzi repl | V-ATPase pH | Yeast superoxide | CendR NRP1 mod
CN(C)CCCSc1nc2ccccc2s1 | 1 | 15 | 71* | 4 | 103 | 3
CCOc1ccccc1N(CC(=O)N/N=C/c1cc(Br)ccc1OC)S(C)(=O)=O | 26* | 9 | -4 | 0 | 87 | -8
CCCCCCCC(=O)N/N=C(\C)c1ccc(O)cc1O | 2 | -4 | -17 | -1 | 96 | -13
COc1ccc(OC(C)c2nnc(N)s2)cc1 (centres undefined) | -1 | 37 | -5 | 0 | 95 | -2
CNc1ccc(C(=O)OCC(=O)NC(=O)NC2CCCC2)cc1[N+](=O)[O-] | · | · | · | 2 | 101 | -10
Cc1nn(-c2ccc(F)cc2)c2nc(N)c(C#N)c(-c3ccc(O)c(O)c3)c12 | -3 | 66 | 59* | -4 | 100 | -20
O=[N+]([O-])c1ccccc1/C=N/N1CCN(c2ccncc2S(=O)(=O)N2CCCCC2)CC1 | 0 | 32 | 76* | 0 | 101 | 4
CC(NC(=O)CSc1ncccn1)c1ccc(Cl)cc1Cl (centres undefined) | 0 | 10 | -2 | -1 | 106 | 13
O=C(Nc1ccc(N2CCCC2)c(Cl)c1)c1cccs1 | 2 | 24 | -2 | -5 | 97 | 0
Cn1c(N2CCOCC2)c(/C=N/OC(=O)c2cccnc2Cl)c2ccccc21 | 0 | 6 | 7 | 2 | · | -2
CC(=O)N1N=C(c2ccccc2)OC1c1ccc([N+](=O)[O-])s1 (centres undefined) | -1 | 58 | 84* | -1 | 113 | 13
CCCCCc1cc(=O)oc2c(C(CCN3CCCCC3)c3ccc(OC)cc3)c(OC)cc(OC)c12 (centres undefined) | -1 | 10 | 42 | 1 | 98 | 26*
O=c1oc(-c2ccc(F)cc2)nc2ccsc12 | 0 | 10 | -9 | 0 | 103 | 11
C[C@H]1CN([C@@H](C)CO)S(=O)(=O)c2ccc(Br)cc2O[C@@H]1CN(C)C(=O)c1cccnc1 | · | · | · | -1 | · | -3
CC(=O)Nc1ccc(S(=O)(=O)c2ccc([N+](=O)[O-])cc2)cc1 | 0 | 24 | 70* | 1 | 105 | 3
CN(C)CCN(C(=O)c1ccc(Br)s1)c1nc2cc3c(cc2s1)OCCO3 | · | 24 | 35 | 2 | 111 | 0
COc1ccc(C(=O)Nc2ccc(Cl)cc2C(=O)N2CCOCC2)cc1 | -1 | -1 | -3 | 3 | 95 | 10
C=CCN(C(=O)c1csnn1)C(C(=O)NCc1ccccc1)c1ccccc1F (centres undefined) | 0 | 1 | -2 | -2 | 98 | 7
COC(=O)C1CC2(C(=O)OC)CC(C(=O)OC)(CC(C(=O)OC)C2=O)C1=O (centres undefined) | · | · | · | -2 | · | 26*
O=C(CSc1ccc2nc(-c3ccccc3)cn2n1)NCC1CCCO1 (centres undefined) | 2 | 9 | -8 | -2 | 86 | -6
O=C(Nc1ccc(S(=O)(=O)N2CCCC2)cc1)c1cc(=O)c2ccccc2o1 | 0 | 16 | -5 | 0 | 103 | 17

Assay outcomes from PubChem BioAssay.
